According to ChEMBL document CHEMBL4689842, “EUbOPEN Chemogenomics Library wave 1” (2021):

System: U2OS
Assay: Multiplex assay against U2OS
Assay type: toxicity, cell-based
Conditions: human
Outline: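 Tubulin, mitochondrial-mass and membrane-permeability phenotypes are per cents of healthy-nucleus cells. Cells were gated by CellPathfinder machine learning into Hoechst high-intensity objects or normal cells, normal cells into healthy, pyknosed or fragmented nuclei, and pyknosed cells into mitotic or apoptotic. Before that, live cells stained at seeding with Hoechst33342, BioTracker Green Microtubule Cytoskeleton Dye, MitoTracker Red and Annexin V Alexa Fluor 680 were imaged on a CQ1 microscope at 37°C and 5% CO2 after compound addition.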

[1] = 12 h, 1 µM, compound concentration 1 uM, replicate 1
[2] = 12 h, 1 µM, compound concentration 1 uM, replicate 2
[3] = 12 h, 10 µM, compound concentration 10 uM, replicate 1
[4] = 12 h, 10 µM, compound concentration 10 uM, replicate 2
[5] = 24 h, 1 µM, compound concentration 1 uM, replicate 1
[6] = 24 h, 1 µM, compound concentration 1 uM, replicate 2
[7] = 24 h, 10 µM, compound concentration 10 uM, replicate 1
[8] = 24 h, 10 µM, compound concentration 10 uM, replicate 2

Cc1ccc(NC(=O)Nc2cc(C(F)(F)F)ccc2F)cc1Nc1ccc2c(c1)NC(=O)/C2=C\c1ccc[nH]1
Population Apoptotic (%) [1]: 32% | Population Fragmented Nuclei (%) [1]: 15% | Population Healthy Nuclei (%) [1]: 66% | Population Hoechst High Intensity Objects (%) [1]: 2% | Population Membrane Permeable-Phenotype (%) [1]: 87% | Population Mitochondria Different-Phenotype (%) [1]: 7% | Population Mitotic Cells (%) [1]: 68% | Population Normal (%) [1]: 97% | Population Pyknosed Nuclei (%) [1]: 18% | Population Tubulin-Different-Phenotype (%) [1]: 65% | Total Cell Count [1]: 153 | Population Apoptotic (%) [2]: 33% | Population Fragmented Nuclei (%) [2]: 24% | Population Healthy Nuclei (%) [2]: 57% | Population Hoechst High Intensity Objects (%) [2]: 12% | Population Membrane Permeable-Phenotype (%) [2]: 91% | Population Mitochondria Different-Phenotype (%) [2]: 18% | Population Mitotic Cells (%) [2]: 66% | Population Normal (%) [2]: 87% | Population Pyknosed Nuclei (%) [2]: 17% | Population Tubulin-Different-Phenotype (%) [2]: 59% | Total Cell Count [2]: 88 | Population Apoptotic (%) [3]: 22% | Population Fragmented Nuclei (%) [3]: 2% | Population Healthy Nuclei (%) [3]: 91% | Population Hoechst High Intensity Objects (%) [3]: 2% | Population Membrane Permeable-Phenotype (%) [3]: 11% | Population Mitochondria Different-Phenotype (%) [3]: 22% | Population Mitotic Cells (%) [3]: 77% | Population Normal (%) [3]: 97% | Population Pyknosed Nuclei (%) [3]: 6% | Population Tubulin-Different-Phenotype (%) [3]: 27% | Total Cell Count [3]: 204 | Population Apoptotic (%) [4]: 66% | Population Fragmented Nuclei (%) [4]: 8% | Population Healthy Nuclei (%) [4]: 87% | Population Hoechst High Intensity Objects (%) [4]: 11% | Population Membrane Permeable-Phenotype (%) [4]: 5% | Population Mitochondria Different-Phenotype (%) [4]: 29% | Population Mitotic Cells (%) [4]: 33% | Population Normal (%) [4]: 88% | Population Pyknosed Nuclei (%) [4]: 3% | Population Tubulin-Different-Phenotype (%) [4]: 19% | Total Cell Count [4]: 147 | Population Apoptotic (%) [5]: 75% | Population Fragmented Nuclei (%) [5]: 14% | Population Healthy Nuclei (%) [5]: 52% | Population Membrane Permeable-Phenotype (%) [5]: 85% | Population Mitochondria Different-Phenotype (%) [5]: 11% | Population Mitotic Cells (%) [5]: 25% | Population Pyknosed Nuclei (%) [5]: 32% | Population Tubulin-Different-Phenotype (%) [5]: 36% | Total Cell Count [5]: 205 | Population Apoptotic (%) [6]: 76% | Population Fragmented Nuclei (%) [6]: 31% | Population Healthy Nuclei (%) [6]: 44% | Population Hoechst High Intensity Objects (%) [6]: 4% | Population Membrane Permeable-Phenotype (%) [6]: 94% | Population Mitochondria Different-Phenotype (%) [6]: 12% | Population Mitotic Cells (%) [6]: 23% | Population Normal (%) [6]: 95% | Population Pyknosed Nuclei (%) [6]: 23% | Population Tubulin-Different-Phenotype (%) [6]: 53% | Total Cell Count [6]: 118 | Population Apoptotic (%) [7]: 26% | Population Fragmented Nuclei (%) [7]: 2% | Population Healthy Nuclei (%) [7]: 89% | Population Hoechst High Intensity Objects (%) [7]: 1% | Population Membrane Permeable-Phenotype (%) [7]: 8% | Population Mitochondria Different-Phenotype (%) [7]: 22% | Population Mitotic Cells (%) [7]: 73% | Population Normal (%) [7]: 98% | Population Pyknosed Nuclei (%) [7]: 7% | Population Tubulin-Different-Phenotype (%) [7]: 31% | Total Cell Count [7]: 302 | Population Apoptotic (%) [8]: 16% | Population Fragmented Nuclei (%) [8]: 6% | Population Healthy Nuclei (%) [8]: 87% | Population Hoechst High Intensity Objects (%) [8]: 8% | Population Membrane Permeable-Phenotype (%) [8]: 7% | Population Mitochondria Different-Phenotype (%) [8]: 32% | Population Mitotic Cells (%) [8]: 83% | Population Normal (%) [8]: 91% | Population Pyknosed Nuclei (%) [8]: 5% | Population Tubulin-Different-Phenotype (%) [8]: 18% | Total Cell Count [8]: 205
